Source: PubChem
ARFGAP1 inh – inhibits rat ARF GTPase activating protein 1. Arfgap1-stimulated ARF1 GTP hydrolysis, GDP FP detection. inhibition, % at 16.5 µM. 360,000 compounds, 0.26% hits. AID 651572;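 active = inhibition above a per-plate limit, mean inhibition of low control wells plus 3 SD, cut at about 25% in these data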;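 also: 0% = DMSO wells with enzyme and 100% = wells lacking Arfgap1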
Target sequence (Q62848 1-136 limits assumed): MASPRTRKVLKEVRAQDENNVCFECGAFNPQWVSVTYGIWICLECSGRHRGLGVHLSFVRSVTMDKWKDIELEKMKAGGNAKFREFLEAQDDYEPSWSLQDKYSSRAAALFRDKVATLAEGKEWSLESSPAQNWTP
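Assay system: Rat Arfgap1 GAP domain (His6, aa 1-136), purified enzyme | Buffer or medium: HEPES 25 mM pH 7.5, NaCl 150 mM, MgCl2, DTT | Schedule: GTP hydrolysis reaction 2 h at 25 °C | Signal: FP of antibody-bound GDP Alexa 633 tracer, ex 620/em 688 nm | Measure: Percent inhibition of Arfgap1-stimulated GTP hydrolysis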
ASAP1 inh – inhibitors of human ASAP1 ArfGAP activity. 360,000 compounds, 0.19% hits. inhibition, % at 16.5 µM. ASAP1-stimulated ARF1 GTP hydrolysis, GDP FP detection. AID 624377. Q9ULH1; in the data active = inhibition above about 25%;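 also: 0% = vehicle with enzyme and substrate and 100% = no enzyme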
bovine MsrA act – activators of bovine methionine sulfoxide reductase A. purified bovine MsrA, absorbance read-out. activation, % at 10.6 µM. 360,000 compounds, 0.3% hits; in the data active = activation above about 7.5%;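 also: 0% = vehicle and 100% = reference activator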
sPLA2-III inh – Inhibits HGIII-sPLA2 liposome hydrolysis, primary screen; Q9NZ20; inhibition, % at 12.2 µM; 370,000 compounds, 0.56% hits; QFRET BODIPY PC-A2 liposome hydrolysis, fluorescence;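 active = inhibition above mean plus 3 SD of compounds lying within the high and low control bounds, cut at about 19% in these data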;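 also: 0% = median of test compound wells and 100% = no enzyme DMSO wells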
MsrA inh – inhibits bovine methionine sulfoxide reductase A; purified bovine MsrA, absorbance read-out; inhibition, % at 15.5 µM; 360,000 compounds, 0.75% hits; in the data active = inhibition above about 4.5%;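 also: 0% = vehicle wells with enzyme and 100% = reference inhibitor wells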
NR1D1 modulator – modulates human Rev-erb alpha binding to DNA; P20393; Rev-erbα–FITC-DNA binding, fluorescence polarization, 90 min; activity, % at 10 µM; 370,000 compounds, 0.79% hits; AID 1259318;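 active = activity above about 14%, limit read from the data; passing the limit was not always enough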;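 also: 0% = DMSO wells with 35 nM protein and 100% = DMSO wells with 750 nM protein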
NR1D1 mod conf – Rev-erb alpha (human) modulation, hit confirmation. 3,000 compounds, 61% hits. AID 1259319. Rev-erb alpha FITC-DNA binding, fluorescence polarization, 90 min. activation, % at 25 µM. shares compounds with NR1D1 modulator;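 active = activation at or above a set limit, or at least 3 SD above the negative control mean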;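 also: 0% = 35 nM protein with DMSO and 100% = 750 nM protein high control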
RORg counter – affects RORgamma DNA binding in a Rev-erb alpha counter-screen. purified RORgamma protein-FITC-DNA binding, fluorescence polarization. AID 1259320. IC50, µM. shares compounds with NR1D1 modulator. 910 compounds, 8% hits;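 active = Compounds whose fitted half-maximal concentration for disrupting protein-DNA binding is below 10 micromolar; the record names Rev-erb in its text, so the target is in doubt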
Active calls of the source: *; i = inactive; . = not tested or not shown. Most compounds without a hit are left out; they make up all but 2.7% or so of the library.

SMILES	ARFGAP1 inh	ASAP1 inh	bovine MsrA act	sPLA2-III inh	MsrA inh	NR1D1 modulator	NR1D1 mod conf	others
O=[N+]([O-])c1ccc(-c2nc(-c3cccs3)c(-c3cccs3)[nH]2)cc1	1	-10	3	9	2	24*	33*	RORg counter=>40
CC(C)(C)c1ccc(-c2nnc3sc(-c4ccccn4)nn23)cc1	13	10	-2	-1	0	22*	21*
N#Cc1cccc(Cn2ccc3ccc(-c4ccc5ccn(Cc6cccc(C#N)c6)c5c4)cc32)c1	.	.	.	-5	.	59*	38*	RORg counter=2.5*
N#Cc1ccc(-c2nc3ccc(Br)cn3c2Cc2ccccc2)cc1	5	-1	-1	0	0	22*	14*
CC(C)C(N)c1csc(NC(=O)Nc2ccccc2C(C)(C)C)n1 (stereo not drawn)	10	2	-5	7	-2	-5	.
Cc1cc(C)c(NC(=O)CSc2nc3ncc(Br)cc3[nH]2)c(Cl)c1	3	11	-5	-12	-1	47*	64*	RORg counter=i
CCCCN(CCCC)Cc1cc(=O)oc2cc(C)cc(C)c12	-6	6	-2	9	1	19*	-1
COc1cc(-c2ccc3oc(-c4ccsc4)cc(=O)c3c2)cc(OC)c1OC	5	7	0	-34	1	-2	.
C[C@H]1CN([C@@H](C)CO)S(=O)(=O)c2ccc(Br)cc2O[C@@H]1CN(C)Cc1cccc(F)c1	-3	8	-1	-14	-1	1	.
CCC(CO)Oc1cc(NCc2ccc(Cl)cc2)c2ncn(C(C)C)c2c1 (stereo not drawn)	7	-4	-2	-4	2	1	.
Clc1ccccc1Cn1ccc2ccc(-c3ccc4ccn(Cc5ccccc5Cl)c4c3)cc21	.	.	.	6	.	10	.
